Results taken from ChEMBL document CHEMBL4680130, “Substituted 4-phenylthiazoles: Development of potent and selective A, A and dual A/A adenosine receptor antagonists” (Eur J Med Chem, 2020).

Legend:
[1] = target: T1, Adenosine receptor A1 (Homo sapiens, UniProt P30542); assay: Displacement of [3H]CCPA from human adenosine receptor A1 expressed in CHO cell membranes incubated for 90 mins by radioligand competition assay; set-up: species or system Cell membrane
T1 sequence (P30542 whole entry): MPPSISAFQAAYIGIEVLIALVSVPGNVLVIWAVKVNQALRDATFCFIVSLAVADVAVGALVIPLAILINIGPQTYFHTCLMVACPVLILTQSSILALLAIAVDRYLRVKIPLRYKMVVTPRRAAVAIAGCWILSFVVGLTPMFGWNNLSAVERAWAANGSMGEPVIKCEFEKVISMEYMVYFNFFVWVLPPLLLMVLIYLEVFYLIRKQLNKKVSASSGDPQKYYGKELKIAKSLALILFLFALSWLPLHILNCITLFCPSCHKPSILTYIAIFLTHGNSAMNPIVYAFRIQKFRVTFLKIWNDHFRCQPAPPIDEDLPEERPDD

[2] = target: T2, Adenosine receptor A1 (Rattus norvegicus, UniProt P25099); assay: Displacement of [3H]CCPA from adenosine receptor A1 in rat brain cortex membranes incubated for 90 mins by radioligand competition assay; type: cell membranes, Cell membrane
T2 sequence (P25099 whole entry): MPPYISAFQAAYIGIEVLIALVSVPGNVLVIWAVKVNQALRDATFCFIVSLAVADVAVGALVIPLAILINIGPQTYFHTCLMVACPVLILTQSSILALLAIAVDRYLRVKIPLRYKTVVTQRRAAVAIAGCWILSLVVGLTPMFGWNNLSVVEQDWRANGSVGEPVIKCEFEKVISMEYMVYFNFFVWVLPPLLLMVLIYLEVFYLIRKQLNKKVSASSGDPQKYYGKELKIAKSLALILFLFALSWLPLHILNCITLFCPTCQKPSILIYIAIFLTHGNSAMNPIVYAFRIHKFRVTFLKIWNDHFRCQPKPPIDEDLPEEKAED

[3] = target: T3, Adenosine receptor A2a (Homo sapiens, UniProt P29274); assay: Displacement of [3H]MSX2 from human adenosine receptor A2A expressed in HEK293 cell membranes incubated for 30 mins by radioligand competition assay; set-up: species or system Cell membrane
[4] = target: Adenosine receptor A2a (Rattus norvegicus, UniProt P30543); assay: Displacement of [3H]MSX2 from adenosine receptor A2A in rat brain striatum membranes incubated for 30 mins by radioligand competition assay; type: cell membranes, Cell membrane
[5] = target: T4, Adenosine receptor A2b (Homo sapiens, UniProt P29275); assay: Displacement of [3H]PSB-603 from human adenosine receptor A2B expressed in CHO cell membranes incubated for 75 mins by radioligand competition assay; set-up: species or system Cell membrane
T4 sequence (P29275 whole entry): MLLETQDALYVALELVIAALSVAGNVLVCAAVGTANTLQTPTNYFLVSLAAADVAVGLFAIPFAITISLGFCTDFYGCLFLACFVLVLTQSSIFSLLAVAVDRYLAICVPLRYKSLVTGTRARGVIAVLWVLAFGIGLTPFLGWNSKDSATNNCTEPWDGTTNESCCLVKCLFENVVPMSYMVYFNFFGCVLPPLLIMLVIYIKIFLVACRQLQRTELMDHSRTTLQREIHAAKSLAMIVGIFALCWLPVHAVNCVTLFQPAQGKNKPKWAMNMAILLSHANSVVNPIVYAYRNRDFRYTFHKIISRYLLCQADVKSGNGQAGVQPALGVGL

[6] = target: T5, Adenosine receptor A3 (Homo sapiens, UniProt P0DMS8); assay: Displacement of [3H]PSB-11 from human adenosine receptor A3 expressed in CHO cell membranes incubated for 60 mins by radioligand competition assay; set-up: species or system Cell membrane
T5 sequence (P0DMS8 whole entry): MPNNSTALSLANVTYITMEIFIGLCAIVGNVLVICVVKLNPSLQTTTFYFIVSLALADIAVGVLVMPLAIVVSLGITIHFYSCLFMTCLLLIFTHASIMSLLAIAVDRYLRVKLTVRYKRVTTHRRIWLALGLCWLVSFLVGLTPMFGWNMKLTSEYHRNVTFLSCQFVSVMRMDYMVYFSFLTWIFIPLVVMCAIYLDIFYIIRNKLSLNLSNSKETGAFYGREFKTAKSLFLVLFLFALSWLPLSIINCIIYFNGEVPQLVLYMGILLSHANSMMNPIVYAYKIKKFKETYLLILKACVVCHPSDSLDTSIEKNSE

[7] = target: T6, Adenosine receptor A3 (Rattus norvegicus, UniProt P28647); assay: Displacement of [3H]NECA from rat adenosine receptor A3 expressed in CHO cell membranes incubated for 60 mins by radioligand competition assay; set-up: species or system Cell membrane
T6 sequence (P28647 whole entry): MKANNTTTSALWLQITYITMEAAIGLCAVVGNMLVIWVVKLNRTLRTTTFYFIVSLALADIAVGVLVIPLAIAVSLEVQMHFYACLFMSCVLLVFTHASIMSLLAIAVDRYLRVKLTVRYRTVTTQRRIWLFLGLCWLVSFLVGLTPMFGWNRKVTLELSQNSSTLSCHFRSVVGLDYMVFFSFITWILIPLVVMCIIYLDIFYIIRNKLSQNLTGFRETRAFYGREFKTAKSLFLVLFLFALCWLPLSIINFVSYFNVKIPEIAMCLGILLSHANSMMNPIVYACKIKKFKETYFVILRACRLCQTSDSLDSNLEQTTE

[8] = target: T3, Adenosine receptor A2a; assay: Displacement of [3H]MSX2 from human adenosine receptor A2A expressed in HEK293 cell membranes at 0.1 uM incubated for 30 mins by radioligand competition assay relative to control; details: Cell membrane
In short: (§1)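 A2A binding, [3H]MSX-2 1.0 nM. Membranes: rat brain striatum, or HEK293 cells expressing human A2A. Adenosine deaminase preincubation 20 min, then 30 min at rt in 50 mM Tris-HCl pH 7.4 with 2.5% DMSO. Nonspecific binding defined by 50 µM NECA. GF/B filtration, scintillation counting. Single-concentration percent inhibition, ≥3 experiments in duplicate or triplicate.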

[9] = target: T7, Adenosine receptor A1 (Rattus norvegicus) (UniProt P25099); assay: Displacement of [3H]CCPA from adenosine receptor A1 in rat brain cortex membranes at 0.1 uM incubated for 90 mins by radioligand competition assay; details: Cell membrane
T7 sequence (whole entry): T2 sequence (P25099 whole entry)
In short: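 A1 competition binding with [3H]CCPA, 0.5 nM. Membranes: CHO cells expressing human A1, or rat brain cortex. Membranes preincubated 20 min with adenosine deaminase (2 U/mL per mg protein). Incubation 90 min at rt in 50 mM Tris-HCl pH 7.4 with 2.5% final DMSO. Nonspecific binding defined by 10 µM 2-chloroadenosine. GF/B filtration, scintillation counting.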

[10] = target: Adenosine receptor A2a (Rattus norvegicus) (UniProt P30543); assay: Displacement of [3H]MSX2 from adenosine receptor A2A in rat brain striatum membranes at 0.1 uM incubated for 30 mins by radioligand competition assay relative to control; details: Cell membrane; in short: as §1
[11] = target: T8, Adenosine receptor A2b (Homo sapiens) (UniProt P29275); assay: Displacement of [3H]PSB-603 from human adenosine receptor A2B expressed in CHO cell membranes at 0.1 uM incubated for 75 mins by radioligand competition assay relative to control; details: Cell membrane
T8 sequence (whole entry): T4 sequence (P29275 whole entry)
In short: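 CHO membranes expressing human or rat A2B, [3H]PSB-603 0.3 nM. Nonspecific binding defined by 10 µM DPCPX. Preincubated 20 min with adenosine deaminase, then 75 min at rt in Tris-HCl pH 7.4 with 2.5% DMSO. Filters washed with ice-cold 50 mM Tris-HCl containing 0.1% BSA; scintillation counting.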

[12] = in the assay text read “at 1 uM” for “at 0.1 uM”

T3 sequence (P29274 whole entry): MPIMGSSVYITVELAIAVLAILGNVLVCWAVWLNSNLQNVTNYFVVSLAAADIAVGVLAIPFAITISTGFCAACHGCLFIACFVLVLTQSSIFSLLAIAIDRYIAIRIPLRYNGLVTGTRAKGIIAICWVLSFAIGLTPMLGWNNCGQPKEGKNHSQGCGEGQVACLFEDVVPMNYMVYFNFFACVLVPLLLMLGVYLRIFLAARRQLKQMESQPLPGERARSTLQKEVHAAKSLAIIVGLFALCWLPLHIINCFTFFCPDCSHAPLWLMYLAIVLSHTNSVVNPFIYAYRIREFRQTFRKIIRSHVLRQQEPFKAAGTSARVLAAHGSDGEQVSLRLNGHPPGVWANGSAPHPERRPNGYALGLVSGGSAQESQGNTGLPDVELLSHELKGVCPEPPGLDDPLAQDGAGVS
Chain of Adenosine receptor A2a (Rattus norvegicus, UniProt P30543) (P30543 whole entry): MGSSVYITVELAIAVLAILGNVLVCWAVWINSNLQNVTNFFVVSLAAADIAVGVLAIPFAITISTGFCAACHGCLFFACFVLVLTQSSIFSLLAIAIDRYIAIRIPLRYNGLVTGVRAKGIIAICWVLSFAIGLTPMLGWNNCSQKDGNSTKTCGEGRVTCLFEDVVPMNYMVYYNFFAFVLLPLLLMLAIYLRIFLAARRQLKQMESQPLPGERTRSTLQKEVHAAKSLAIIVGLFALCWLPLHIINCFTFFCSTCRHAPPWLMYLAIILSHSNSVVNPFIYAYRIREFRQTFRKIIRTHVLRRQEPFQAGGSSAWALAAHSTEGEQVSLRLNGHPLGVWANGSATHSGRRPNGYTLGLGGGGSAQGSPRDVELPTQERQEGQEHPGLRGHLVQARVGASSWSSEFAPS
Chain of Adenosine receptor A2a (Rattus norvegicus) (P30543 whole entry): as above

Structure (SMILES) | Ki [1] [nM] | Ki [2] [nM] | Ki [3] [nM] | Ki [4] [nM] | Ki [5] [µM] | Ki [6] [nM] | Ki [7] [nM] | inhibition [8, 12] [%] | inhibition ([9]; filed as antagonist) [%] | inhibition [10] [%] | inhibition [11] [%] | inhibition [9] [%] | inhibition ([8]; filed as antagonist, in the assay text read “1 uM” for “0.1 uM”) [%]
CC[C@@H]1CN2C(=O)N(C)c3nc(-c4cc(Cl)cc(Cl)c4Cl)[nH]c3C2=N1 | 1700 | 805 | 2700 | 6040 | 30 | – | – | – | – | – | – | – | –
COc1ccc(C(=O)Nc2nc(-c3ccccc3)c(-c3nc4ccccc4c(=O)n3-c3ccccc3)s2)cc1 | > 1000 | > 1000 | > 1000 | > 1000 | > 0.1 | 174 | – | 20 | 11 | 1 | – | – | –
Cc1ccc(-n2c(-c3sc(NC(=O)c4ccccc4)nc3-c3ccccc3)nc3ccccc3c2=O)cc1 | > 1000 | > 1000 | > 1000 | > 1000 | > 0.1 | 9.05 | 806 | – | 23 | 17 | – | – | –
CC[C@@H]1CN2C(=O)N(C)c3nc(-c4ccccc4)[nH]c3C2=N1 | – | – | 108 | – | 3.7 | – | > 10000 | – | – | – | – | – | –
COc1ccc(C(=O)Nc2nc(-c3ccccc3)c(C(=O)c3ccccc3)s2)cc1 | 36.7 | 1.47 | > 1000 | > 1000 | > 0.1 | 25.4 | > 1000 | – | – | 32 | 2 | – | 41

Other lines, results leading:

Ki [1] [nM] | Ki [2] [nM] | Ki [3] [nM] | Ki [4] [nM] | Ki [5] [µM] | Ki [6] [nM] | Ki [7] [nM] | inhibition [8, 12] [%] | inhibition ([9]; filed as antagonist) [%] | inhibition [10] [%] | inhibition [11] [%] | inhibition [9] [%] | inhibition ([8]; filed as antagonist, in the assay text read “1 uM” for “0.1 uM”) [%] | Structure (SMILES)
> 1000 | > 1000 | > 1000 | > 1000 | > 0.1 | 8.23 | 1320 | 3 | 10 | 17 | – | – | – | COc1ccc(-n2c(-c3sc(NC(=O)c4ccccc4)nc3-c3ccccc3)nc3ccccc3c2=O)cc1
> 1000 | > 1000 | > 1000 | > 1000 | > 0.1 | 48.3 | 607 | 8 | – | 14 | 1 | 24 | – | O=C(Nc1nc(-c2ccccc2)c(-c2nc3ccccc3c(=O)n2-c2ccc(Cl)cc2)s1)c1ccco1
> 10000 | – | 3660 | – | > 10 | – | – | – | – | – | – | – | – | CCCOC(=O)c1c(-c2ccccc2)nc(CC)c(C(=O)SCC)c1CCC
– | – | – | – | 3.2 | – | – | – | – | – | – | – | – | COc1cc(-c2nc(NC(C)=O)sc2-c2ccncc2)cc(OC)c1OC
